We go through four compounds from ChEMBL document CHEMBL4765448, “Multiple biological active 4-aminopyrazoles containing trifluoromethyl and their 4-nitroso-precursors: Synthesis and evaluation” (Eur J Med Chem, 2020).

The inhibition in vivo is the change of the read-out against control, counted positive when it falls. A word on the IC50: it is the midpoint of a concentration-inhibition curve. The term LD50 denotes the dose expected to kill half of the subjects tested. A lower LD50 goes with a more toxic substance.

For series [1], the system named is Rattus norvegicus. The series is described as follows: Analgesic activity in rat assessed as prolongation of latency period at 10 mg/kg, ip measured after 1 hr by hot-plate test relative to control. It is filed as functional. The gist of the method:
(§1)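 Hot-plate test in rats. Compounds were given by intraperitoneal injection. Latency was read at 1 h and, for some compounds, also at 2 h after dosing. Results are expressed as % prolongation of the latent period versus vehicle-treated control. Significance was given as p-values.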
For orientation: In hot-plate and tail-flick tests a longer latency is read as antinociception.

The nature of series [2]: Acute toxicity in mouse at 70 mg/kg, ip administered as single dose. It counts as organism-based. The settings on record: in vivo. The gist of the method:
(§2)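 Mice, single intraperitoneal dose, following OECD Guideline for testing of chemicals; three mice per dose level; doses tested 10–300 mg/kg. Read-out is the number of survivors out of 3, used to estimate the expected LD50 range.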

Series [3] has as its system Rattus norvegicus. The series is described as follows: Antiinflammatory activity in rat model of carrageenan-induced paw edema assessed as inhibition of hind paw swelling at 10 mg/kg, ip measured after 1 hr relative to control. It counts as functional. On the technique in general: Carrageenan injected into the paw causes an acute inflammation.
The subject of series [4] is Rattus norvegicus. The series is described as follows: Antiinflammatory activity in rat model of carrageenan-induced paw edema assessed as inhibition of hind paw swelling at 10 mg/kg, ip measured after 3 hrs relative to control. It counts as functional.
The test system of series [5] is Rattus norvegicus. The series is described as follows: Analgesic activity in rat assessed as prolongation of latency period at 15 mg/kg, ip measured after 1 hr by hot-plate test relative to control. It is filed as functional. In short, it runs like this:
as §1

In series [6] the test system is Rattus norvegicus. The series is described as follows: Antiinflammatory activity in rat model of carrageenan-induced paw edema assessed as inhibition of hind paw swelling at 15 mg/kg, ip measured after 3 hrs relative to control. It counts as functional.
Series [7] can be described thus: Acute toxicity in mouse at 300 mg/kg, ip administered as single dose. The settings on record: in vivo. It counts as organism-based. In short, it runs like this: as §2
The subject of series [8] is Rattus norvegicus. The series is described as follows: Analgesic activity in rat assessed as prolongation of latency period at 15 mg/kg, ip measured after 2 hrs by hot-plate test relative to control. It counts as functional. In short, it runs like this: as §1
Series [9] relates to Erythrocyte. The series is described as follows: Antioxidant activity in human erythrocytes assessed as protection against AAPH-induced hemolysis at 50 uM preincubated for 20 mins followed by AAPH addition and measured after 2 hrs by spectrophotometric method relative to control. It counts as functional. The settings on record: time 140 min, 2.333 h. The gist of the method: (§3)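 Erythrocyte hemolysis assay with AAPH as the free-radical initiator, testing 50 and 400 µM. Results are expressed as relative protection of membranes against oxidative damage, each the mean of two independent experiments.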

Series [10] can be described thus: Antioxidant activity assessed as trolox equivalent of ABTS radical scavenging activity measured after 1 hr by UV-vis spectrophotometric method. It is filed as functional. The gist of the method: (§4)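 ABTS cation-radical decolorization was read spectrophotometrically as the fall in absorbance after 1 h. Trolox was the reference. TEAC was taken as the ratio of concentration-response slopes, test/Trolox, and IC50 was also derived. Data are mean ± SEM, n = 3.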

The subject of series [11] is Erythrocyte. The series is described as follows: Antioxidant activity in human erythrocytes assessed as protection against AAPH-induced hemolysis at 400 uM preincubated for 20 mins followed by AAPH addition and measured after 2 hrs by spectrophotometric method relative to control. It counts as functional. The conditions noted are these: time 140 min, 2.333 h. In short, it runs like this:
as §3

A short description of series [12]: Antioxidant activity assessed as AAPH scavenging activity by measuring residual fluorescence at 50 uM measured at 1 min interval for 30 mins by ORAC fluorescein assay relative to control. It counts as functional. In short, it runs like this: (§5)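 ORAC-FL assay with fluorescein as the probe and AAPH as the peroxyl radical generator. The loss of fluorescence over time was followed, and the result is given as % fluorescence restored at 10 and 50 µM. Each value is the mean of two independent experiments.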

For series [13], the system named is Rattus norvegicus. The series is described as follows: Antiinflammatory activity in rat model of carrageenan-induced paw edema assessed as inhibition of hind paw swelling at 15 mg/kg, ip measured after 1 hr relative to control. It is filed as functional.
For series [14], the system named is Rattus norvegicus. The series is described as follows: Antiinflammatory activity in rat model of carrageenan-induced paw edema assessed as inhibition of hind paw swelling at 15 mg/kg, ip measured after 5 hrs. It is filed as functional, organism-based.
Series [15] can be described thus: Antioxidant activity assessed as ABTS radical scavenging activity measured after 1 hr by UV-vis spectrophotometric method. It counts as functional. The gist of the method: as §4
Series [16] is described as follows: Acute toxicity in ip dosed mouse administered as single dose. It counts as organism-based. The settings on record: in vivo. The gist of the method:
as §2

A short description of series [17]: Antioxidant activity assessed as AAPH scavenging activity by measuring residual fluorescence at 10 uM measured at 1 min interval for 30 mins by ORAC fluorescein assay relative to control. It is filed as functional. The gist of the method: as §5
In series [18] the test system is NHDF. The series is described as follows: Cytotoxicity against HDF cells. The settings on record: Homo sapiens, NHDF; read-out: IC50. It is filed as cell-based, Homo sapiens.
Series [19] deals with HeLa. The series is described as follows: Cytotoxicity against human HeLa cells. It counts as functional, cell-based.
The nature of series [20]: Selectivity index, ratio of IC50 for HDF cells to IC50 for human HeLa cells. It is filed as toxicity. The conditions noted are these: HDF cells versus HeLa cells, read-out: Ratio IC50.
A short description of series [21]: Acute toxicity in mouse at 10 mg/kg, ip administered as single dose. It is filed as organism-based. The conditions noted are these: in vivo. In short, it runs like this:
as §2

Series [22] in a line: Acute toxicity in mouse at 75 mg/kg, ip administered as single dose. It is filed as organism-based. The conditions noted are these: in vivo. In short, it runs like this: as §2

Molecules are shown by their SMILES. Activity calls are given as the source filed them. The rule behind the calls is not given here.

As to `O=C(O)Cc1ccccc1Nc1c(Cl)cccc1Cl` [DICLOFENAC], the Activity is 57.1% in series [1] and “Non-Toxic” in series [2]. The inhibition in vivo at 10 mg/kg in series [3] was 53.9%; in [4] it was 61.8%.

Consider `CS(=O)(=O)c1ccc(N2N=C(c3ccccc3)/C(=N\O)C2(O)C(F)(F)F)cc1` (centres undefined), for which the Activity in [5] was 53.7%; in [7], “Non-Toxic”; in series [8] it was 44.3%; in [10], 0.16 equiv; in series [12], 49.1%; in series [17], 30.6%. Besides, the inhibition entry in series [6] and in series [13] was “inactive” in each case. Moreover, the results for the “fold change (FC)” value in series [9] and in series [11] were 1.03 and 1.14, respectively. Besides, the outcome in series [14] was Active. Moreover, the IC50 in series [15] was 169 µM. In addition, in series [16], the LD50 was over 300 mg/kg.

On to `Cc1ccc(C2=NN(c3ccc(S(N)(=O)=O)cc3)C(O)(C(F)(F)F)/C2=N/O)cc1` (centres undefined), for which the Activity in series [5] is 58.9%; in series [7], “Non-Toxic”; in series [8], 96.55%; in [10], 0.48 equiv; in series [12], 59.4%; in series [19], “Dose-dependent effect”. Further, the Activity in [17] turned out to be 38.5%. The inhibition result in series [6] and in series [13] was “inactive” in each case. In addition, the “fold change (FC)” value in series [9] is on record as 1.09; in series [11], 1.08. Further, the IC50 was 99.3 µM in series [18]; 45.3 µM in series [15]; 7.23 µM in [19] (Homo sapiens, HeLa, read-out: IC50). Moreover, the result in [14] was Active. In series [16], this compound showed an LD50 of over 300 mg/kg. Besides, the selectivity ratio in [20] was determined as 13.7.

As to `Nc1c(C(F)(F)F)n[nH]c1-c1cccs1`, the “fold change (FC)” value in series [9] amounted to 1.11; in series [11], 0.01. Also, the Activity result in series [21] is listed as “Non-Toxic”; in series [22], “Toxic”. Further, in series [15], the IC50 is 17.6 µM.
